High-throughput results (PubChem)
SENP8 block-1: inhibitors of human SENP8 protease | purified SENP8, Z-RLRGG-aminoluciferin cleavage, luminescence | inhibition, % at 10 µM | hit rate 1.2% among 330,000; in the data active = inhibition above about 50%
Target sequence (Q96LD8 whole entry, looked up): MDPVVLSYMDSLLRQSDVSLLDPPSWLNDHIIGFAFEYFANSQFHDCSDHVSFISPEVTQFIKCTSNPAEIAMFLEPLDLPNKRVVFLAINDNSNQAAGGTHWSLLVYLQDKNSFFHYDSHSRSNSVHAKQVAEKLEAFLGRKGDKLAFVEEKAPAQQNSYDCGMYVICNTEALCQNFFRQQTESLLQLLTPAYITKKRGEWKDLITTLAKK
SENP1 inh: inhibitors of human SENP1 SUMO protease catalytic domain. AID 624204. inhibition, % at 10 µM. Q9P0U3. hit rate 0.21% among 360,000. recombinant SENP1 catalytic domain, CyPet-SUMO1-YPet FRET cleavage;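 active = inhibition at least 30% at 10 µM, raw YFP signal under a set limit, fluorescence ratio 0.5 to 1.5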;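 note: 0% = enzyme with DMSO and 100% = no enzyme wells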
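Compound: 10 µM single point, 0.5% DMSO; Test system: hSENP1 catalytic domain, recombinant; Timing: 50 min reaction at room temperature; Technique: FRET, CFP and YFP emission; Control set: no-enzyme wells low, DMSO-plus-enzyme wells high control.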
UCH37 inh: inhibitors of human deubiquitinating enzyme UCH37; Q9Y5K5; purified proteasome/UCH37, Ub-AMC cleavage fluorescence; inhibition, % (concentration not given with the values); hit rate 0.33% among 330,000; AID 588478;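 active = mean inhibition over replicate wells above about 20%, limit read from the data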;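 note: 0% = compound-free wells with enzyme and 100% = wells lacking proteasome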
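Schedule: 30 min plus 25 min, room temperature / Material: human UCH37 within purified proteasomes / Technique: AMC fluorescence intensity at 355/460 nm / Buffer or medium: pH 7.4 Tris-HCl (50 mM) with ovalbumin, ATP-MgCl2, DTT / Controls: wells without proteasome as full block, compound-free enzyme plus substrate as uninhibited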
SENP7 block: blocks the human protease SENP7; inhibition, % at 5 µM; recombinant SENP7, Z-RLRGG-aminoluciferin luminescence, 40 min; hit rate 1.5% among 330,000; Q9BQF6; AID 434973;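 active = inhibition above about 50% at the single test dose, limit read from the data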;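 note: plate controls were DMSO with enzyme for no effect and no enzyme buffer wells for full effect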
Target sequence (Q9BQF6 706-1050 limits assumed): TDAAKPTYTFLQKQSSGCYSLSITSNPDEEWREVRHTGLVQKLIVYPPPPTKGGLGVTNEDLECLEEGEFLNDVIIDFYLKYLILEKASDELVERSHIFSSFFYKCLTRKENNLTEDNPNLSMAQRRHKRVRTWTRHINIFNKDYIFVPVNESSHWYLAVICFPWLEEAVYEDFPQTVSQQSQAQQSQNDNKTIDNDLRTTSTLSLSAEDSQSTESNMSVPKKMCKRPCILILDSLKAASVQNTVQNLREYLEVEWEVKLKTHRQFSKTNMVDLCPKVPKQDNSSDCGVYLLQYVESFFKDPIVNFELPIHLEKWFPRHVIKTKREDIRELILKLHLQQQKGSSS
SENP6 inh: inhibitors of human SENP6 protease; hit rate 1.8% among 330,000; Q9GZR1; Recombinant SENP6 catalytic domain, aminoluciferin luminescence; inhibition, % at 10 µM; AID 2599;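 active = inhibition above about 50% at the single tested dose, limit read from the data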;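 note: plate controls were DMSO wells with enzyme for no effect and DMSO wells lacking enzyme for full effect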
SENP8 block-2: inhibitors of human SENP8 protease | AID 602440 | inhibition, % at 20 µM | recombinant SENP8, Nedd8 substrate fluorescence | Q96LD8 | hit rate 0.64% among 360,000; in the data active = inhibition mostly above about 40%, no sharp cut-off; inactive = mostly below about 27%
Active calls of the source: *; i = inactive; nt = no result shown; ! = not confirmed by another sample. This is a sample that favours compounds with a hit; in the whole collection about 2.6% have one here.

SMILES	SENP8 block-1	SENP1 inh	UCH37 inh	SENP7 block	SENP6 inh	SENP8 block-2
COc1ccc(/C(C#N)=C/c2ccccn2)cc1	54*	-2	nt	6	64*	-281
Cc1ccc(-c2nc3sc(=Cc4ccco4)c(=O)n3n2)cc1	nt	nt	3	nt	nt	nt
COc1ccc(C=NNc2nnc(-c3ccccc3)c(=O)[nH]2)cc1	nt	nt	9	nt	nt	nt
Cn1c(=O)c2c(ncn2CCC(=O)NN=Cc2ccncc2)n(C)c1=O	nt	nt	1	nt	nt	nt
COc1cccc(C(=O)Nc2ccc(NC(C)=O)cn2)c1	-4	-31	3	9	4	-3
Oc1ccc(/C=N/N2CCOCC2)c(O)c1O	-2	4	nt	-8	14	63*
CC(C)Oc1ccc(C=NNC(=O)c2nnn(-c3nonc3N)c2CN(C)C2CCCCC2)cc1	nt	nt	3	nt	nt	nt
Cc1nc2nc(-c3ccc(Cl)cc3)cn2nc1C	62*	-14	nt	-6	69*	-500
CCN(CC)c1ccc(/C=C2\C(=N)N3N=C(CC(=O)N4CCOCC4)SC3=NC2=O)cc1	-1	-21	21*	-4	4	-60
CSc1ccc(C=NNc2ccc(S(=O)(=O)Nc3ccccc3C(=O)O)cc2[N+](=O)[O-])cc1	15	5	22*	3	-13	35
Cc1ccccc1C(=O)Nc1sc2c(c1C(=O)O)CCC2	57*	2	nt	-8	70*	-56
Cc1cc(=O)n2[nH]c(N)c(N=Nc3ccccc3F)c2n1	85*	2	14	86*	94*	32
CC(/C=C1\SC(=S)N(CC(=O)O)C1=O)=C\c1ccccc1	-22	-2	9	2	-27	22
N#C/C=C1/NC(=O)c2ccccc2S1	-4	29	5	7	-1	44*
COc1nccnc1NS(=O)(=O)c1ccc(NC(=S)NC(=O)c2ccc(F)cc2)cc1	78*	-1	3	69*	86*	22
COc1cc(SC)ccc1C(=O)Nc1nc2ccccc2[nH]1	96*	3	nt	101*	97*	-278
c1ccc(Cc2nc3ccccc3[nH]2)cc1	1	1	4	10	-6	12
O=C(CON=Cc1ccc(Cl)cc1Cl)NNC(=O)c1ccc(Cl)cc1Cl	nt	nt	-1	nt	nt	nt
Oc1ccc(/C=N/N(c2ccccc2)c2ccccc2)c(O)c1O	10	10	nt	5	12	32*
Cc1ccc([C@@H]2[C@@H]3C(=O)N(C)C(=O)[C@@H]3[C@]3(C)C(=O)N(Cc4ccccc4)CC(=O)N23)o1	0	-3	25*	1	-6	-1
O=C1CC(c2ccc(O)cc2)Oc2cc(O)cc(O)c21 (centres undefined)	17	1	4	5	27	-1
O=C(Nc1cccc(Cl)c1)Nc1cccc(C(=O)O)c1	87*	2	5	93*	96*	26
O=C(N=C1N=C2C=CC(Br)=CN2Cc2ccccc21)c1ccc([N+](=O)[O-])cc1[N+](=O)[O-]	56*	-1	nt	67*	78*	13
Cc1[nH][nH]c(=O)c1C=NN1CCOCC1	nt	nt	5	nt	nt	nt
O=C(O)c1ccc(N/N=C/c2ccc3nccnc3c2)cc1	97*	37	nt	100*	98*	16
SMILES	SENP8 block-1	SENP1 inh	UCH37 inh	SENP7 block	SENP6 inh	SENP8 block-2
CCOC(=O)c1cc(-c2ccc(/C=C3/C(=O)NC(=O)C(C#N)=C3C)o2)ccc1Cl	20	-28	22*	10	33	-28
O=C(CSc1nnc(-c2ccc(Cl)cc2)n1-c1ccc(Cl)cc1)NN=Cc1ccco1	nt	nt	2	nt	nt	nt
CC(=O)c1ccc(-c2ccc(/C=C(/Sc3n[nH]c(C)n3)C(=O)O)o2)cc1	-13	-34	21*	0	-2	13
Cc1cc(C)cc(OCC(=O)ON=C(N)c2ccccn2)c1	nt	nt	-4	nt	nt	nt
COc1ccc(C=NNS(=O)(=O)c2ccc(C)cc2)cc1OC(=O)c1ccccc1	nt	nt	4	nt	nt	nt
Oc1ccc(C=NNC(=S)NC2CC3CCC2C3)cc1 (centres undefined)	nt	nt	4	nt	nt	nt
O=C(O)c1cccc(NC(=O)c2ccccc2)c1	nt	-2	1	nt	nt	12
O=C(c1cc2c(s1)CCCC2)n1cccn1	28	9	nt	64*	58*	8
CC(=O)c1ccc(S(=O)(=O)Nc2ccc(N3CCOCC3)cc2)cc1	-9	2	1	-7	-7	15
O=C(Nc1sc2c(c1C(=O)O)CCCC2)c1ccccc1Cl	-17	0	6	-4	13	-27
N#CC1=C(N)C(C#N)(C#N)[C@H](c2ccoc2)[C@H]2CN(Cc3ccccc3)CC=C12	84*	-14	3	77*	91*	-498
COc1ccccc1C(=O)Nc1nc2cc3c(cc2s1)OCO3	20	1	i	79*	48	-462
CC(C)(C)c1ccc(C=NNc2ccc(C(=O)O)cc2)cc1	nt	nt	9	nt	nt	nt
O=C(O)c1ccc(/C=C2/SC(=S)N(Cc3ccccc3)C2=O)cc1	nt	2	9	nt	nt	17
CC(=O)c1sc(NN=Cc2ccc(Br)cc2)nc1C	nt	nt	-11	nt	nt	nt
COc1ccc(C2CC2C(=NO)c2ccccc2)cc1 (centres undefined)	nt	nt	2	nt	nt	nt
CN(C)c1ccc(/C=C/C=C2/SC(=S)N(c3ccccc3)C2=O)cc1	1	72*	3	-2	-11	11
Cc1ccc(Nc2nnc(SCC3CCCCO3)s2)cc1 (centres undefined)	-15	1	2	-13	-10	6
Nc1nc(-c2ccccc2)c(N=Nc2ccc(Cl)cc2)s1	-6	7	5	-2	-12	46*
O=C(Cn1cncn1)NN=Cc1cccc2ccccc12	nt	nt	4	nt	nt	nt
Nc1c(S(=O)(=O)c2cccs2)c2nc3ccccc3nc2n1CCc1ccccc1	31	nt	-230	27	53*	nt
COc1ccc(C=NNC(=O)c2cccnc2)cc1COc1ccc(NC(C)=O)cc1	nt	nt	5	nt	nt	nt
Cc1cccc(-n2cnc3sc(C)c(C)c3c2=O)c1	-13	0	0	1	6	7
O=C(O)c1cccc(NC(=S)NC(=O)c2ccc3ccccc3c2)c1	87*	0	7	71*	93*	-4
CCOC(=O)c1sc(N=NC2=C(O)CCCC2=O)c(C(=O)OCC)c1C	0	-4	2	3	3	53*
COc1ccc(N(CC(=O)NN=C(C)c2ccccc2)S(=O)(=O)c2ccccc2)cc1	nt	nt	3	nt	nt	nt
Cc1onc(-c2ccccc2)c1C(=O)NN=Cc1ccc(Br)cc1	nt	nt	5	nt	nt	nt
